Compounds with a hit are over-represented: about 2.2% of the library has one in this group of screens.
PfGluPho inh – PfG6PD (Plasmodium falciparum) enzyme inhibition | AID 504690 | 350,000 tested, 0.78% active | PfGluPho enzyme, NADPH resazurin-diaphorase fluorescence | inhibition, % at 20 µM;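 active means inhibition reaching at least a set limit at 20 µM in the primary screen, cut at about 59% in these data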;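 further: 0% = DMSO wells with substrate and 100% = DMSO wells lacking glucose-6-phosphate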
HKDC1 inhibitor – inhibitors of human hexokinase HKDC1; 340,000 tested, 0.16% active; inhibition, % at 20 µM; recombinant HKDC1, G6PDH/diaphorase resazurin coupled fluorescence; AID 493160;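 active means inhibition above about 35% when tested at 20 µM, limit read from the data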;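 further: plate controls were DMSO wells with enzyme for no effect and DMSO wells lacking enzyme for full effect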
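Test system: HK5 enzyme. Quantity: 5 µg/mL HK5 final. Reagent: glucose and ATP substrates. Schedule: 90 min reaction incubation at room temperature, dark. Technique: resazurin-to-resorufin fluorescence via G6PDH and diaphorase coupling, 525/613 nm. Control set: DMSO wells with and without enzyme mix.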
Granule exo inh – lytic granule exocytosis inhibition | TALL-104 LAMP-1 surface exposure, flow cytometry; cells stimulated with thapsigargin and PMA | 360,000 tested, 0.66% active | inhibition, % at 10 µM;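 active means inhibition above about 55%, limit read from the data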
ABHD5-PLIN5 inh – blocks binding of human ABHD5 to perilipin-5; Q00G26+Q8WTS1; Split G. princeps luciferase complementation, luminescence, 4 h; inhibition, % at 4 µM; 360,000 tested, 0.78% active; AID 602281;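 active means inhibition above the mean inhibition across every tested compound plus 3 SD, cut at about 22% in these data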;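 further: 0% = DMSO only wells and the 100% control is not disclosed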
Target sequence (Q00G26 whole entry, looked up): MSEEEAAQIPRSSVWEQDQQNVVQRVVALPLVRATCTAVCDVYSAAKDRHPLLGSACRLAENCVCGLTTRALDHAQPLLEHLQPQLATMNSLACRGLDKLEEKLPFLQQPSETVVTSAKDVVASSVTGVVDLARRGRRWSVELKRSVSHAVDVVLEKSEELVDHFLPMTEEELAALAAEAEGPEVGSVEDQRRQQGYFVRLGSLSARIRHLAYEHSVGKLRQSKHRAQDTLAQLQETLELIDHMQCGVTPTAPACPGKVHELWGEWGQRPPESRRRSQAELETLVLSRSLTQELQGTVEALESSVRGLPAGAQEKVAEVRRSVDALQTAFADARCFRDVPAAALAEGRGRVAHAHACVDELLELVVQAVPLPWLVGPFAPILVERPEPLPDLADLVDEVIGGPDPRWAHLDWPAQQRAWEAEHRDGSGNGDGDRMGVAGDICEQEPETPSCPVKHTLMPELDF
Target sequence (Q8WTS1 whole entry, looked up): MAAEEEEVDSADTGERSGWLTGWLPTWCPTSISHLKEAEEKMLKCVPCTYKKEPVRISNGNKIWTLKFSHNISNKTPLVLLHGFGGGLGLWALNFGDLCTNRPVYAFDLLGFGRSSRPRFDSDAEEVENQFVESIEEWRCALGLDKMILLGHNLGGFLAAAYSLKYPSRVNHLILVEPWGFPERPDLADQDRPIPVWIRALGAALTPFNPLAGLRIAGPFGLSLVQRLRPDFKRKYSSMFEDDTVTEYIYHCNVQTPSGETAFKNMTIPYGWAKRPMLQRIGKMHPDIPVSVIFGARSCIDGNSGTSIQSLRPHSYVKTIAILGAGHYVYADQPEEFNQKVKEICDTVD
ABHD5 PLIN5 conf – ABHD5-PLIN5 interaction inhibition, confirmed | shares compounds with ABHD5-PLIN5 inh | biochemical ABHD5-PLIN5 interaction, luminescence | inhibition, % at 4 µM | 2,200 tested, 67% active | AID 651612; in the data active means inhibition above about 23%;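 further: 0% = DMSO vehicle wells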
HNF4 counter – HNF4 split-luciferase signal hit, counter-screen; AID 651674; 2,200 tested, 77% active; inhibition, % at 4 µM; shares compounds with ABHD5-PLIN5 inh; HNF4 dimerization, luminescence, biochemical;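 active means mean inhibition across replicate wells exceeding the computed hit threshold, cut at about 13% in these data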;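 further: light from luciferase halves that rejoin when HNF4 fusion proteins dimerize; 0% = DMSO only wells and the 100% control is not given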
* = called active by the depositor; nt = no result shown.

SMILES	PfGluPho inh	HKDC1 inhibitor	Granule exo inh	ABHD5-PLIN5 inh	ABHD5 PLIN5 conf	HNF4 counter
COc1ccccc1OC(C)C(=O)Nc1nc(-c2ccc(S(=O)(=O)N3CCOCC3)cc2)cs1 (stereo not given)	23	-3	3	-1	nt	nt
Cc1ccc(C(=O)/C=C/c2ccccc2[N+](=O)[O-])cc1	15	16	4	52*	85*	78*
CC(C)(C)OC(=O)N1CCC[C@H]1C(=O)N/N=C/c1cccc2nccnc12	-11	-6	-4	4	nt	nt
C=C1CCc2c([nH]c3ccc(OCC(C)C)cc23)C1=O	16	27	-16	42*	90*	73*
Cc1ccc(C(=O)N2CCN(c3ccccc3Cl)CC2)cc1[N+](=O)[O-]	17	-9	-3	5	nt	nt
O=C(CN1CCCCC1)N1CCCc2c1c(=O)oc1ccc(OCc3ccccc3)cc21	56	2	3	1	nt	nt
CN(C)CCCN(C(=O)CCS(=O)(=O)c1ccccc1)c1nc2cc3c(cc2s1)OCO3	11	10	34	26*	18	49*
COc1cc(CNc2ccc3c(c2)CCC3)cc(OC)c1O	13	5	18	39*	57*	89*
CCCCCCCCCCCCCCCCn1cc[n+](C)c1	3	3	18	32*	7	11
COc1ccc(S(=O)(=O)N2CCCCCC2)cc1NC(C)C(=O)Nc1ccc(NC(C)=O)cc1 (stereo not given)	6	5	-3	47*	2	10
COc1ccc(NC(=O)N2CCCC(C(=O)NCCc3ccccc3)C2)cc1 (stereo not given)	9	4	-6	-2	nt	nt
COc1ccc2c(c1)c(=O)oc1c(C)c(OCc3ccc(C(=O)O)cc3)ccc12	-22	29	-3	-13	nt	nt
O=C(COC(=O)c1ccc([N+](=O)[O-])cc1)Nc1ccccc1C(=O)NC1CC1	-4	-7	-3	3	nt	nt
CC(C)(C)NC(=O)c1ccccc1NC(=O)C1CC(=O)N(C2CCCCC2)C1 (stereo not given)	4	-3	0	-2	nt	nt
O=C(Cc1c[nH]c2ccccc12)Nc1ccc(N2CCOCC2)cc1	4	2	-1	-4	nt	nt
Cc1ccc(S(=O)(=O)N2C[C@H]3n4c(=O)ccc(=O)n4C[C@H](OC(=O)NCC4CCCCC4)[C@@]3(O)C2)cc1	3	nt	-6	26*	63*	45*
COc1ccc(C(=O)COC(=O)c2cc(S(=O)(=O)N3CCCCC3)ccc2N2CCOCC2)c(OC)c1	11	2	0	6	nt	nt
COC(=O)c1sc(S(=O)(=O)Nc2c(C)nn(C)c2C)c(C(=O)OC)c1C	0	-1	-2	-6	nt	nt
Cc1ccc(/C=C/C(=O)c2nc3ccccc3[nH]2)cc1	20	23	-5	69*	90*	85*
COc1ccc(C(C(=O)NCc2ccccc2)n2c(=O)c(-c3ccco3)nc3ccccc32)cc1 (stereo not given)	nt	nt	0	72*	78*	42*
Cc1cccc2cc(/C=C/C(=O)c3ccco3)c(Cl)nc12	-5	12	13	42*	73*	63*
Cc1cc(C)c(C(=O)/C=C/c2cccc3ccccc23)c(=O)[nH]1	7	13	2	54*	64*	61*
O=C(CC(=O)c1ccccc1)Nc1cccnc1Cl	-2	7	3	27*	13	18*
CCCC(=O)OCCNc1cc(Sc2nccn2C)c2nonc2c1[N+](=O)[O-]	43	7	24	28*	56*	109*
OCCN1CCN(C(=S)c2ccc(Cl)cc2)CC1	56	-3	-11	7	nt	nt
SMILES	PfGluPho inh	HKDC1 inhibitor	Granule exo inh	ABHD5-PLIN5 inh	ABHD5 PLIN5 conf	HNF4 counter
OCC1OC(Oc2cccc3ccccc23)C(O)C(O)C1O (stereo not given)	-1	-1	8	-1	nt	nt
O=C(/C=C/c1ccccc1F)c1cccc([N+](=O)[O-])c1	10	22	85*	70*	100*	99*
COc1cc(C(c2sc3nc(C)nn3c2O)N2CCc3ccccc3C2)cc(OC)c1OC (stereo not given)	-15	-5	-2	-2	nt	nt
O=C1C(=Cc2ccccc2[N+](=O)[O-])Cc2ccccc21	14	nt	3	28*	51*	46*
COc1cccc(N2CCN(CC(=O)Nc3ccccc3C(=O)NCCc3ccccc3)CC2)c1	25	-1	1	-1	nt	nt
CCN1CC(=O)Nc2cc(S(=O)(=O)N3CCOCC3)ccc21	-2	-5	-3	32*	49*	46*
CN(CCCC(=O)NC1CC(C)(C)NC(C)(C)C1)S(=O)(=O)c1ccc([N+](=O)[O-])cc1	-2	-10	4	-5	nt	nt
CC1=NNC(=O)/C1=C\c1cn(-c2ccccc2)nc1-c1ccccc1	11	18	44	74*	99*	101*
O=C(C1CCCO1)N1CCN(Cc2c(O)ccc3ccccc23)CC1 (stereo not given)	15	15	6	41*	72*	102*
O=C(Cn1c(=O)oc2ccccc21)Nc1n[nH]c(=S)s1	38	-5	-1	0	nt	nt
CN1C(=O)[C@H]2[C@@H](c3ccccc3)N[C@]3(CCCN(Cc4ccc(F)cc4)C3=O)[C@H]2C1=O	1	nt	1	3	nt	nt
O=C(/C=C\c1ccccc1OC(=O)c1ccccc1F)c1cc2ccccc2o1	7	26	5	70*	100*	98*
Cc1cccc2cc3c(nc12)-c1ccccc1C3=O	8	1	-10	-12	nt	nt
O=c1[nH]c(/C=C\c2cccc(F)c2)nc(O)c1[N+](=O)[O-]	-2	4	-4	36*	69*	54*
Cc1ccccc1Oc1nc2c(C)cccn2c(=O)c1/C=C(\C#N)C(=O)Nc1c(C)n(C)n(-c2ccccc2)c1=O	-3	3	8	28*	49*	35*
CCOC(=O)C1=CCN(S(=O)(=O)c2ccccc2F)C1c1ccc(Cl)c(Cl)c1 (stereo not given)	nt	nt	-3	-1	nt	nt
Cc1ccc([N+](=O)[O-])cc1S(=O)(=O)n1ccnc1C	-1	5	10	1	nt	nt
O=C(COC(=O)C1CC1)NCCNC(=O)COC(=O)C1CC1	-9	-2	6	86*	5	1
O=C1/C(=C/C=C/c2ccccc2)Oc2c1ccc(O)c2CN1CCN(CCO)CC1	16	-3	14	31*	18	18*
COc1cc(/C=C(/C(=O)c2cccs2)c2nc3ccccc3[nH]2)cc(OC)c1O	16	19	19	60*	88*	88*
Cc1cc(Sc2nnc(N)s2)c2ccccc2n1	9	4	-6	23*	38*	58*
CC(C)(C)NC(=O)C(c1ccncc1)N(Cc1ccco1)C(=O)c1ccc(-c2ccccc2)[nH]1 (stereo not given)	9	4	24	30*	31*	44*
COC(=O)C(CC(=O)c1ccc(Br)cc1)n1nc(C)cc1C (stereo not given)	25	0	37	37*	11	52*
Cc1ccc(-c2cc(C(F)F)nc(S(C)(=O)=O)n2)cc1	2	2	38	25*	45*	51*

Screening data: PubChem, several laboratories
